Compound activity as filed in PubChem.
In the library only some 4.1% were active in any assay of this set; here they are far more common.
hERG rescue = hERG rescue from dofetilide block, primary screen, cell-based, CHO-hERG, FluxOR thallium flux, dofetilide IC70; activation (rescue from dofetilide block), less the hit threshold, % at 10 µM; Voltage-gated inwardly rectifying potassium channel KCNH2 (Homo sapiens), Q12809; dofetilide IC70 present; hit rate 0.51% among 310,000;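 active = activation above the mean of controls blocked by dofetilide plus 5 SD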;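 also: thallium influx through hERG after potassium depolarization seen as dye fluorescence rise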
KCNQ1 inh = inhibitors of human KCNQ1 channel, primary screen, cell-based, thallium flux, high-throughput; Potassium voltage-gated channel subfamily KQT member 1 (Homo sapiens), P51787; CHO-K1 KCNQ1, FluxOR thallium flux fluorescence; stronger effect = higher value; B-score at 10 µM; hit rate 1.3% among 310,000;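 active = compounds whose thallium flux B-score, printed positive for inhibition, exceeds three library SD while starting fluorescence stays within three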;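 also: channel opened by potassium depolarization with thallium stimulus after 20 min compound exposure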
Target sequence (P51787 whole entry, looked up): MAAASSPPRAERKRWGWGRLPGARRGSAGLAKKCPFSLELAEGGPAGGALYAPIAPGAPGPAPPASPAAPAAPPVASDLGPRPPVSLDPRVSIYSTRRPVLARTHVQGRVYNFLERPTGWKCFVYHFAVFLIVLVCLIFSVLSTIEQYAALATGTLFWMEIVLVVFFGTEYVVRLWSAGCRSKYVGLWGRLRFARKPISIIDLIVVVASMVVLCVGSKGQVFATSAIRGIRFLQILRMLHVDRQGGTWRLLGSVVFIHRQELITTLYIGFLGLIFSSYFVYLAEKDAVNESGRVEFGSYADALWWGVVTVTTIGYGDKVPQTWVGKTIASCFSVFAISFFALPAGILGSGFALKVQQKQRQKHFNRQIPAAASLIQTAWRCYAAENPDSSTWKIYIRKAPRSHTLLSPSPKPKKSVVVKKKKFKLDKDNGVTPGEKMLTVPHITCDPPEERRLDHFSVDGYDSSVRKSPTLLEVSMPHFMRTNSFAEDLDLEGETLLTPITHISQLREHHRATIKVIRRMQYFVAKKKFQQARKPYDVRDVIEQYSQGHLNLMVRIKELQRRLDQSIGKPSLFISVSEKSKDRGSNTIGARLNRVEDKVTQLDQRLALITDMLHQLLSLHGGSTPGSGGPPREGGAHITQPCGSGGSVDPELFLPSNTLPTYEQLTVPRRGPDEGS
KCNK9 block = KCNK9 potassium channel inhibitors, primary screen, HEK293 cells, thallium flux; AID 488922, 2010; B-score at 10 µM; FluxOR thallium flux fluorescence; stronger effect = lower value; Potassium channel subfamily K member 9 (Homo sapiens), Q9NPC2; hit rate 1.2% among 310,000;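 active = ratio B-score over 3 SD below the library mean, with starting fluorescence within 5 SD of its mean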;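 also: negative B-score means less thallium flux so channel inhibition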
KCC2 mod = KCC2 cotransporter modulators, thallium flux, primary screen, cell-based, HEK293 KCC2, FluoZin-2 fluorescence, MLSMR. B-score of Tl+ flux slope (higher = more flux/activation; lower = inhibition) at 10 µM. AID 1456, 2008. Solute carrier family 12 member 5 (Homo sapiens), Q9H2X9. KCC2 cells, thallium flux FluoZin-2 fluorescence. hit rate 2.2% among 190,000;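 active = thallium flux slope and its plate-corrected score both differing from the plate sample mean at a set confidence after two filtering rounds, in either direction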;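 also: slope of fluorescence scaled to starting intensity during 10 to 20 s after thallium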
KCNK3 block = human KCNK3 channel inhibitors, primary screen, CHO cells, FluxOR thallium flux, B-score. FluxOR fluorescence; stronger effect = lower value. B-score at 10 µM. hit rate 0.84% among 340,000. AID 602410, 2012;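 active = B-score under library mean minus 4 SD, starting fluorescence ratio at most library mean plus 5 SD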;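 also: more negative B-score means stronger inhibition of thallium flux through KCNK3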
KCNQ1 act = potentiators or activators of KCNQ1 channel, primary screen, cell-based, thallium flux, high-throughput; Potassium voltage-gated channel subfamily KQT member 1 (Homo sapiens), P51787; CHO-K1 KCNQ1, thallium flux FluxOR fluorescence; stronger effect = higher value; B-score at 10 µM; hit rate 0.35% among 310,000; AID 2648, 2010;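 active = fluorescence ratio B-score, a plate-corrected score, at least three library SD, with initial intensity B-score within 5 SD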
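assay system = CHO-K1 cells stably expressing KCNQ1 | medium = assay buffer, equal DMSO in all wells | timing = 37 °C overnight plating, 90-min dark dye load, 20-min compound pretreatment | measured by = kinetic FluxOR thallium fluorescence, 10-s 1-Hz baseline, 110-s post-stimulus read | measure = fluorescence change relative to baseline, converted to B score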
Each line names hits and unclear results; the compound was inactive in the other large screens.

Cc1cc(C(=O)N2CCc3c([nH]c4ccccc34)C2c2cccc(Cl)c2)nn1C (stereo not given)	KCNK9 block -7.4 (no result: KCC2 mod)
O=C(O)CC(NC(=O)C12CC3CC(CC(C3)C1)C2)c1cc([N+](=O)[O-])ccc1Cl (stereo not given)	none
Cc1cccc(C(=O)Nc2ccc(C(=O)/C=C/c3ccncc3)cc2)c1	KCNQ1 inh 12 (no result: KCC2 mod)
O=C(Nc1ccccc1N1CCOCC1)c1ccco1	none (no result: KCC2 mod)
CC(C(=O)N1c2ccccc2CC1C)N1CCN(S(=O)(=O)c2ccccc2F)CC1 (stereo not given)	none (no result: hERG rescue, KCNQ1 inh, KCNK9 block, KCC2 mod, KCNQ1 act)
Cc1ccc(S(=O)(=O)N2CCN(C(=O)COC(=O)CCOc3ccc(C(C)(C)C)cc3)CC2)cc1	KCNQ1 inh 6 (no result: KCC2 mod)
Cc1ccc(NC(=S)N(CCN(C)C)C(C)c2ccco2)cc1C (stereo not given)	none
CC(Cc1cccs1)NC(=O)Nc1ccc(F)cc1 (stereo not given)	KCNK9 block -6.6
O=C(COC(=O)c1cccnc1Cl)Nc1ccc2c(c1)OCCO2	hERG rescue 37
O=[N+]([O-])c1cccc(-c2ccc(SCc3cccnc3)nn2)c1	KCNQ1 inh 6
O=C(N/N=C/c1cc(Br)cc(Cl)c1O)c1ccc2c(c1)OCO2	none (no result: KCC2 mod)
Cc1nc([N+](=O)[O-])cn1CC(=O)Nc1ccc([N+](=O)[O-])cc1	none (no result: KCC2 mod)
CCOC(=O)[C@H]1[C@H]2COc3ccc(Br)cc3[C@H]2N2C(=O)CNC(=O)[C@@]12C	none (no result: hERG rescue, KCNQ1 inh, KCNK9 block, KCC2 mod, KCNQ1 act)
Clc1ccc(N2N=C(c3cccs3)CC2c2ccco2)cc1 (stereo not given)	KCNQ1 inh 8
O=C(Cc1cccs1)Nc1nc(-c2ccc(F)cc2F)cs1	KCNK9 block -7.5
COC(=O)c1cc(=O)n(Cc2ccc(OC)c(OC)c2)c(=Nc2ccc(F)cc2)s1	KCNQ1 inh 6
COCCNC(=O)c1cccc(Nc2nc(-c3ccccc3)c3cc(Cl)ccc3n2)c1	KCNK9 block -6.8
O=C([C@@H]1CCCN1C(=O)c1cccs1)N1CCN(S(=O)(=O)c2cccc(F)c2)CC1	none (no result: hERG rescue, KCNQ1 inh, KCNK9 block, KCC2 mod, KCNQ1 act)
CC(C)CC(=O)N1CCN(S(C)(=O)=O)CC1	KCC2 mod 6.4
N#C/C(=N\Nc1cccc(F)c1)C(=O)C1CC1	KCNQ1 inh 6
COc1ccc(C(=O)N(c2ccc(OC)cc2)S(=O)(=O)c2cccs2)cc1	none
COc1ccc(N(Cc2cc3cc(OC)ccc3[nH]c2=O)S(=O)(=O)c2ccc(NC(C)=O)cc2)cc1	none (no result: KCC2 mod)
Cc1ccc(CNC(=O)c2cn(C3CCCC3)c(=O)c3c2c2ccccc2n3C)o1	KCNK9 block -6.7 (no result: KCC2 mod, KCNK3 block)
CCOc1ccc(CC(=NCCc2ccccc2)C2=C(O)CC(C)(C)CC2=O)cc1OCC	none
COc1ccc([C@H]2/C=C\CN(S(=O)(=O)c3ccc4ccccc4c3)[C@@H](C)C(=O)N2Cc2ccc(F)cc2)cc1	KCNK9 block -7.8 (no result: KCC2 mod)
Cc1ccn2c(=O)c(C(=O)NC3CCCCC3C)c(O)nc2c1 (stereo not given)	none (no result: KCC2 mod)
CCOc1ncccc1C(=O)OCC(=O)Nc1cc(S(=O)(=O)N2CCOCC2)ccc1C	none
Cc1ccc(/C=C/C(=O)OCC(=O)NC(=O)NCc2ccco2)cc1	none (no result: hERG rescue, KCNQ1 inh, KCNK9 block, KCC2 mod, KCNQ1 act)
O=C(Nc1nc2ccc(SC(F)F)cc2s1)c1ccc(NS(=O)(=O)c2ccc(F)c(F)c2)cc1	KCNK9 block -6.77
O=[N+]([O-])c1ccccc1S(=O)(=O)c1ccccc1[N+](=O)[O-]	none (no result: KCC2 mod)
Cc1cc(C)n2nc(SCC(=O)N3CC(C)CC(C)C3)nc2n1 (stereo not given)	none (no result: hERG rescue, KCNQ1 inh, KCNK9 block, KCC2 mod, KCNQ1 act)
CCOc1ccccc1NC(=S)NC(=O)c1ccco1	KCNQ1 act 11 (no result: KCC2 mod)
N#Cc1c(SCc2c(Cl)cccc2Cl)nc(N)[nH]c1=S	none (no result: hERG rescue, KCNQ1 inh, KCNK9 block, KCC2 mod, KCNQ1 act)
COc1ccc(-c2csc(NC(=O)COc3ccc(N(C)S(=O)(=O)c4ccc(C)cc4)cc3)n2)cc1	KCNK9 block -8
Cc1nn(C)c(C(=O)NC(=S)Nc2ccccc2Br)c1Cl	hERG rescue 17, KCNQ1 act 22 (no result: KCC2 mod)
COc1ncnc(-c2ccccc2)c1-c1ccccc1	none (no result: KCC2 mod)
COc1ccc(N=C2O/C(=C/c3sc(=S)n(CC4CCCO4)c3O)N=C2C#N)cc1 (stereo not given)	KCNQ1 inh 10
CC(C)NC(=S)NC(c1ccccc1)(c1ccccc1)c1ccccc1	KCNQ1 inh 10 (no result: KCC2 mod)
CNC(=O)CSc1nnc(-c2ccco2)n1-c1ccc(C)cc1	hERG rescue 48
CC(=N/O)/C(C)=N\NC(=O)c1ccccn1	KCNQ1 inh 8
CC12CC3CC(C)(C1)CC(C(=O)NNC(=O)c1ccncc1)(C3)C2	none (no result: KCC2 mod)
COc1cccc(C2c3[nH]c4ccccc4c3C[C@H]3C(=O)N(c4ccccc4C(=O)NCCCN4CCOCC4)C(=O)N23)c1 (stereo not given in full)	none (no result: KCC2 mod)
Cc1nn(C(=O)CNC(=O)c2ccccc2)c(C)c1C	hERG rescue 8.0
Cc1ccc(OCC(=O)N/N=C\c2cccs2)c([N+](=O)[O-])c1	none
O=c1ccc(-c2ccc(S(=O)(=O)Nc3cccc([N+](=O)[O-])c3)s2)n[nH]1	none (no result: KCC2 mod)
CC(OC(=O)/C(C#N)=C/c1ccc(N(C)C)cc1)C(=O)NCc1ccco1 (stereo not given)	KCNQ1 inh 7 (no result: KCC2 mod)
COc1cccc(-c2nc(CS(=O)(=O)CC(=O)NCCCN3CCc4ccccc4C3)c(C)o2)c1	KCC2 mod -3.9
O=C(NC(=S)Nc1ccccn1)c1ccco1	KCC2 mod 10
Cc1ccc(Cl)cc1NC(=S)N(Cc1cccnc1)Cc1ccccc1Cl	KCNQ1 inh 6 (no result: KCC2 mod)
CCCNC(=O)[C@H]1N2C(=O)c3c(ccc(OC)c3OC)C2SC1(C)C (stereo not given in full)	none (no result: KCC2 mod)
CC1CCC(NC(=O)CN2C(=O)c3cccnc3Oc3ccc(Cl)cc32)CC1 (stereo not given)	none (no result: KCC2 mod)
CCn1c(COc2cccc3ccccc23)nnc1SCC(=O)OC1CCCCC1	KCNQ1 inh 10 (no result: KCC2 mod)
Cc1ccc(-c2csc3nc[nH]c(=S)c23)cc1C	hERG rescue 55.9, KCC2 mod 43.2, KCNQ1 act 24
CC(=O)Nc1ccc(S(=O)(=O)N(C)CC(=O)OCCOc2cccc(C)c2)cc1	none (no result: KCC2 mod)
CC(Oc1ccccc1)C(=O)N1CCN=C1SCc1ccccc1 (stereo not given)	none (no result: KCC2 mod)
CS(=O)(=O)N(CC(=O)NC1CC1)C1CCCCC1	none
Cc1ccccc1NC(=O)NCCc1nc2ccccc2[nH]1	none
CCOC(=O)c1nc(N)c(C(=O)OCC)[nH]1	none
C=CCOc1ccc2c(c1)C(=NO)c1cc(OCC=C)ccc1-2	KCNK9 block -7.8 (no result: KCC2 mod)
